Assay [1] addresses T1, Leucine-rich repeat serine/threonine-protein kinase 2 (Homo sapiens, UniProt Q5S007). Kind of assay: Inhibition of N-terminal GST-fused human wild type LRRK2 using fluorescein-labeled LRRKtide as substrate preincubated for 15 mins followed by substrate addition and measured after 1 hr by TR-FRET assay. The method in brief:
(§1)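 Purified truncated LRRK2, WT or G2019S, at 2 nM nominal was preincubated with inhibitor for 15 min. LRRKtide (0.4 μM) and ATP (25 μM) were then added for 1 h. The reaction was stopped with 10 mM EDTA plus 2 nM Tb-anti-pLRRKtide antibody, and TR-FRET was read. IC50 is the geometric mean of at least two independent experiments.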
(In general: In TR-FRET formats the signal depends on donor and acceptor labels being close together.)

The target of assay [2] is T2, Leucine-rich repeat serine/threonine-protein kinase 2 (Homo sapiens, UniProt Q5S007, G2019S). Kind of assay: Inhibition of N-terminal GST-fused human LRRK2 G2019S mutant using fluorescein-labeled LRRKtide as substrate preincubated for 15 mins followed by substrate addition and measured after 1 hr by TR-FRET assay. An outline of the steps:
as §1

The species named for assay [3] is Homo sapiens. Kind of assay: Selectivity ratio of IC50 for inhibition of N-terminal GST-fused human wild type LRRK2 to IC50 for inhibition of N-terminal GST-fused human […] mutant. The method in brief:
as §1

Assay [4] concerns the target T1, Leucine-rich repeat serine/threonine-protein kinase 2. Kind of assay: Inhibition of human wild type LRRK2 expressed in HEK293 cells assessed as reduction in pSer935 phosphorylation incubated for 2 hrs by HTRF analysis. Format: cell-based. The method in brief:
(§2)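 Stably transfected HEK293 cells expressing human WT or G2019S LRRK2 were seeded at 5K/well in DMEM with 1% serum on poly-D-lysine plates. Inhibitor in DMSO was added for 2 h at 37 °C. pS935 was detected by an HTRF kit. IC50 is the geometric mean of at least two independent experiments.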

Assay [5] has as its target T2, Leucine-rich repeat serine/threonine-protein kinase 2. Kind of assay: Inhibition of human LRRK2 G2019S mutant expressed in HEK293 cells assessed as reduction in pSer935 phosphorylation incubated for 2 hrs by HTRF analysis. Format: cell-based. The method in brief:
as §2

The species entered for assay [6] is Homo sapiens. Kind of assay: Selectivity ratio of IC50 for inhibition of human wild type LRRK2 expressed in HEK293 cells to IC50 for inhibition of human LRRK2 G2019S mutant expressed in HEK293. Format: cell-based. The method in brief: (§3)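 HEK293 cells stably expressing WT or G2019S LRRK2 (100 000/well, EMEM with 1% FBS) were dosed about 24 h after plating, for 2 h. They were lysed in 1% SDS Tris buffer with protease and phosphatase inhibitors, and lysates were heated at 65 °C for 10 min. pThr73-Rab10, total Rab10, pS935 and total LRRK2 were quantified by immunoblot. IC50 is the geometric mean of at least two independent experiments.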

For assay [7], the target named is T1, Leucine-rich repeat serine/threonine-protein kinase 2. Kind of assay: Inhibition of human wild type LRRK2 expressed in HEK293 cells assessed as reduction in pSer935 phosphorylation incubated for 2 hrs by immunoblotting analysis. It is filed as cell-based. The method in brief: as §3
For orientation: Immunoblotting shows a protein as a band on a membrane.

Assay [8] addresses T2, Leucine-rich repeat serine/threonine-protein kinase 2. Kind of assay: Inhibition of human LRRK2 G2019S mutant expressed in HEK293 cells assessed as reduction in pSer935 phosphorylation incubated for 2 hrs by immunoblotting analysis. It is filed as cell-based. An outline of the steps: as §3
The species entered for assay [9] is Homo sapiens. Kind of assay: Selectivity ratio of IC50 for inhibition of human wild type LRRK2 expressed in HEK293 cells assessed as reduction in pSer935 phosphorylation to IC50 for inhibition of human LRRK2 G2019S mutant expressed in HEK293 cells assessed as reduction in pSer935 phosphorylation. It is filed as cell-based. An outline of the steps:
as §2

Assay [10] has as its target T1, Leucine-rich repeat serine/threonine-protein kinase 2. Kind of assay: Inhibition of human wild type LRRK2 expressed in HEK293 cells assessed as reduction in pS1292 phosphorylation incubated for 2 hrs by MSD analysis. Format: cell-based. The method in brief:
(§4)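 HEK293 cells stably expressing WT or G2019S LRRK2 (30−50K/well, DMEM with 1% serum) were treated for 2 h at 37 °C and lysed with phosphatase inhibitors. LRRK2 was captured on anti-LRRK2-coated MSD plates overnight at 4 °C. Detection used rabbit anti-pS1292 (1:400) and Sulfo-Tag anti-rabbit, with an electrochemiluminescence read-out. IC50 is the geometric mean of at least two independent experiments.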

The target of assay [11] is T2, Leucine-rich repeat serine/threonine-protein kinase 2. Kind of assay: Inhibition of human LRRK2 G2019S mutant expressed in HEK293 cells assessed as reduction in pS1292 phosphorylation incubated for 2 hrs by MSD analysis. It is filed as cell-based. An outline of the steps:
as §4

The species named for assay [12] is Homo sapiens. Kind of assay: Selectivity ratio of IC50 for inhibition of human wild type LRRK2 expressed in HEK293 cells assessed as reduction in pS1292 phosphorylation to IC50 for inhibition of human LRRK2 G2019S mutant expressed in HEK293 cells assessed as reduction in pS1292 phosphorylation. Format: cell-based. An outline of the steps:
as §4

Assay [13] has as its target T1, Leucine-rich repeat serine/threonine-protein kinase 2. Kind of assay: Inhibition human wild type LRRK2 expressed in human HEK293 assessed as Rab10 substrate phosphorylation at Threonine 73 residue incubated for 2 hrs by immunoblotting analysis. It is filed as cell-based. An outline of the steps:
as §3

The target of assay [14] is T2, Leucine-rich repeat serine/threonine-protein kinase 2. Kind of assay: Inhibition human LRRK2 G2019S mutant expressed in human HEK293 assessed as Rab10 substrate phosphorylation at Threonine 73 residue incubated for 2 hrs by immunoblotting analysis. Format: cell-based. The method in brief:
as §3

The species entered for assay [15] is Homo sapiens. Kind of assay: Selectivity ratio of IC50 for inhibition human wild type LRRK2 expressed in human HEK293 assessed as Rab10 substrate phosphorylation at Threonine 73 residue to IC50 for inhibition of human LRRK2 G2019S mutant expressed in human HEK293 assessed as Rab10 substrate phosphorylation at Threonine 73 residue. The method in brief: as §3

Structures are written as SMILES.

T2 sequence (Q5S007 whole entry G2019S, the tested form may be a part): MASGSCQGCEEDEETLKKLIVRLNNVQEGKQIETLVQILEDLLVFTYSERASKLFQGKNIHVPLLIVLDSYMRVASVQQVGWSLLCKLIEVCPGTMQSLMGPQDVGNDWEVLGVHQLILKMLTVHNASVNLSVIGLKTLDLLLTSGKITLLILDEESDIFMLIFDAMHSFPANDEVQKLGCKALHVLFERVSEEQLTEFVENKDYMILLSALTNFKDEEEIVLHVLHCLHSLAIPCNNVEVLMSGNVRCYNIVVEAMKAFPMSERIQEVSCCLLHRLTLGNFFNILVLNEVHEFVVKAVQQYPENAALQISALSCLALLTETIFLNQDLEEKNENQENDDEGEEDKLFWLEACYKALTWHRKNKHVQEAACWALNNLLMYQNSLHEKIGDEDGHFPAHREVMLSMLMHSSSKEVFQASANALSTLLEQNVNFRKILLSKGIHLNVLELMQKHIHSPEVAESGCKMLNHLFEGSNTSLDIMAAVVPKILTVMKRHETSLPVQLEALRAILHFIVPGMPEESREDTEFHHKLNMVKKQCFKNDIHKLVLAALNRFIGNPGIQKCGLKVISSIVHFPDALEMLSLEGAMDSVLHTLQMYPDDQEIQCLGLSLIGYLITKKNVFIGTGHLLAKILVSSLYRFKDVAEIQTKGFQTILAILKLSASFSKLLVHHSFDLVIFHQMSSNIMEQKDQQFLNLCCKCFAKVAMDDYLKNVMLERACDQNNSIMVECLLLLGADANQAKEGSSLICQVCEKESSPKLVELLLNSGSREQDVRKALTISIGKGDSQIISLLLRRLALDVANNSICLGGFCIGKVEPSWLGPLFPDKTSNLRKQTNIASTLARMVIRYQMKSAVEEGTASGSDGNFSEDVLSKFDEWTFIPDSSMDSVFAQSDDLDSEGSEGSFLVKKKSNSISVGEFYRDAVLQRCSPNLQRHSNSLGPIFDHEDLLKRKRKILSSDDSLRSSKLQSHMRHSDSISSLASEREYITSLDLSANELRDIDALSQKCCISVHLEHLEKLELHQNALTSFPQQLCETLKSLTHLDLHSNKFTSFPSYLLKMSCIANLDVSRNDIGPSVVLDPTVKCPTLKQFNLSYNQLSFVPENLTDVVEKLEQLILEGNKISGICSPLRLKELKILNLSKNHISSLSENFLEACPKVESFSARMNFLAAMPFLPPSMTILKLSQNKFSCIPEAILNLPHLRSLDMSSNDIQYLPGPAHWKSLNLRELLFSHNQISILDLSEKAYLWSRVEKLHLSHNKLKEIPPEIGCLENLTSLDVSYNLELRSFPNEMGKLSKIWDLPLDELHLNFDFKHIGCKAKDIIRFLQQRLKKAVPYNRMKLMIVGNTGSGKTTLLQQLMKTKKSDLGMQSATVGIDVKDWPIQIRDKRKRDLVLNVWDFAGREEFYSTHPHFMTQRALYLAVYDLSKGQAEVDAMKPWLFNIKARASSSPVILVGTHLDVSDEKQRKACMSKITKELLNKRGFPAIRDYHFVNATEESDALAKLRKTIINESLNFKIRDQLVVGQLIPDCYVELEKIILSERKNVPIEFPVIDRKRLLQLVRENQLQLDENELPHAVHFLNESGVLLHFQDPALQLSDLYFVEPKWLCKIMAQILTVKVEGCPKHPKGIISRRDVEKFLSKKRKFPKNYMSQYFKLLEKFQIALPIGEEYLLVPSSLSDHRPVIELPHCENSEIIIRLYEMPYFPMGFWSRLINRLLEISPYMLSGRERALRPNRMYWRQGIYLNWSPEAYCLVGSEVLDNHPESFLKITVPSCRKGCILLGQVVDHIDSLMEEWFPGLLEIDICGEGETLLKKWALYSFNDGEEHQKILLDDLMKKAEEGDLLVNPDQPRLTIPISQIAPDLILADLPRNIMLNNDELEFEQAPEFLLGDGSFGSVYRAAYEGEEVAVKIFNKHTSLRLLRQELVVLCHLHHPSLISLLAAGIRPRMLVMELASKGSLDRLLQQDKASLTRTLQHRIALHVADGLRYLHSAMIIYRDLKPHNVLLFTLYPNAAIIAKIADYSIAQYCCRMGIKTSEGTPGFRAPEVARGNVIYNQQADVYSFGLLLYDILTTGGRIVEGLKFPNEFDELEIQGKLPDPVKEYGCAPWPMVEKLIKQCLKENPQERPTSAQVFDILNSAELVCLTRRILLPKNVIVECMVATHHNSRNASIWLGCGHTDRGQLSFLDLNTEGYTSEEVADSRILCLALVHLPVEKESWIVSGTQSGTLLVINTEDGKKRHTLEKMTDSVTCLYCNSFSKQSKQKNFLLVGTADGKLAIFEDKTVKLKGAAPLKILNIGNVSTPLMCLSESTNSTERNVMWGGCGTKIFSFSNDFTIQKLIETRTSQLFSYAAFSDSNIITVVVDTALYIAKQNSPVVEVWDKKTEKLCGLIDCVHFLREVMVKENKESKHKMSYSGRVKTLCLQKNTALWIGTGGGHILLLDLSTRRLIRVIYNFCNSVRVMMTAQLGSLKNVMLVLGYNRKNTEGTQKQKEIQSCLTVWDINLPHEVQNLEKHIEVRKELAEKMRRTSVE
T1 sequence (Q5S007 whole entry, the tested form may be a part): as the sequence (Q5S007 whole entry G2019S, the tested form may be a part) above, with S2019G counted along it

`CC1=C(C(=O)Nc2ccc3[nH]nc(-c4ccnc(N5CCOCC5)c4)c3c2)C(C)(C)n2nnnc2N1C`: the IC50 is 0.3 nM in assay [1]; less than 0.2 nM in [2]; 145 nM in [4]; 1.1 nM in assay [5]; 259 nM in [7]; 1.5 nM in [8]. For the same compound, the IC50 is 33.7 nM in assay [10], 1 nM in [11], 473 nM in assay [13] and 4.7 nM in assay [14]. For the same compound, the Ratio IC50 was more than 1.5 in assay [3]; 132 in assay [6]; 173 in assay [9]; 34 in assay [12]; 101 in [15].

`CC1=C(C(=O)Nc2ccc3[nH]nc(C)c3c2)[C@@H](C)n2nnnc2N1C`: the IC50 was determined as 20 nM in assay [1]; 0.82 nM in assay [2]; 5220 nM in assay [4]; 46.1 nM in assay [5]; 8740 nM in assay [7]; 106 nM in assay [8]. In addition, the IC50 in assay [10] came out at 380 nM; in assay [11], 19 nM; in assay [13] it was 9740 nM; in assay [14], 137 nM. Moreover, the Ratio IC50 in [3] came to 24; in assay [6], 113; in assay [9] it was 82; in assay [12], 20; in assay [15], 71.

As to `CC1=C(C(=O)Nc2ccc3[nH]ncc3c2)[C@@H](C)n2nnnc2N1C`, the 50% inhibitory concentration (IC50) in assay [1] is 71 nM; in assay [2] it was 1.64 nM; in assay [4], more than 10000 nM; in assay [5], 189 nM; in [10], 2180 nM; in assay [11], 104 nM. Moreover, the Ratio IC50 in [3] was 43; in assay [6] it was more than 53; in assay [12], 21.

As to `CC1=C(C(=O)Nc2ccc3[nH]nc(-c4ccccc4)c3c2)C(C)(C)n2nnnc2N1C`, the half-inhibitory concentration (IC50) is 6.6 nM in assay [1]; less than 0.2 nM in assay [2]; 1060 nM in [4]; 3.1 nM in [5]; 2090 nM in assay [7]; 2.5 nM in [8]. Moreover, the IC50 turned out to be 117 nM in assay [10], 1.7 nM in assay [11], 3920 nM in [13] and 11.4 nM in assay [14]. Also, the Ratio IC50 in assay [3] is more than 33; in assay [6], 339; in [9] it was 837; in assay [12], 71; in assay [15], 344.

One may read the IC50 as the concentration that inhibits the measured activity by half.
